Assay results taken from ChEMBL document CHEMBL1275368, “Synthesis and evaluation of pyrazolone compounds as SARS-coronavirus 3C-like protease inhibitors” (Bioorg Med Chem, 2010).
Active and inactive are the calls of the source. The calls are words filed in the database; no cut-off is given here.

Key:
[1] = target: Replicase polyprotein 1ab (Severe acute respiratory syndrome-related coronavirus) (UniProt P0C6X7); experiment: Inhibition of SARS coronavirus 3C-like protease at 50 uM by fluorescence plate reader analysis
In short: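 Stored recombinant SARS-CoV 3CLpro at –70 °C in Tris/NaCl/EDTA/β-ME/DTT buffer. Screened compounds at 50 μM; those inhibiting >50% went on to the follow-up run.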

[2] = target: Genome polyprotein (Coxsackievirus B3 (strain Nancy)) (UniProt P03313); experiment: Inhibition of coxsackievirus B3 3C protease at 50 uM by fluorescence plate reader analysis
HEK293 = experiment: Cytotoxicity against HEK293 cells at 200 uM after 24 hrs by MTT assay; type: cell-based; details: human, hek293, 24 h
In short: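 HEK293 cells seeded at 2×10^5/ml in MEM with 10% FBS at 37 °C and 5% CO2. At 70% confluence, cells were exposed to compound for 24 h. MTT was then added for 4 h at 37 °C. Formazan was dissolved in DMSO after medium removal, and OD at 540 nm was read as cell viability.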

[3] = target: Replicase polyprotein 1ab (Severe acute respiratory syndrome-related coronavirus, UniProt P0C6X7); experiment: Inhibition of SARS coronavirus 3C-like protease by fluorescence plate reader analysis
Genome polyprotein = Genome polyprotein (Coxsackievirus B3 (strain Nancy), UniProt P03313); experiment: Inhibition of coxsackievirus B3 3C protease by fluorescence plate reader analysis
Sequence of Genome polyprotein (P03313 1541-1723 limits assumed): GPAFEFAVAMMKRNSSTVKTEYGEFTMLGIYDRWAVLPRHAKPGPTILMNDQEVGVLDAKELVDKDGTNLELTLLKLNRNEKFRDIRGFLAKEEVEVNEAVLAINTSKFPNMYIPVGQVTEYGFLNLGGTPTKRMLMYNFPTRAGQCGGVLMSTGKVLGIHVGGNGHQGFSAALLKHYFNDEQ

Sequence of Genome polyprotein (Coxsackievirus B3 (strain Nancy)) (P03313 whole entry): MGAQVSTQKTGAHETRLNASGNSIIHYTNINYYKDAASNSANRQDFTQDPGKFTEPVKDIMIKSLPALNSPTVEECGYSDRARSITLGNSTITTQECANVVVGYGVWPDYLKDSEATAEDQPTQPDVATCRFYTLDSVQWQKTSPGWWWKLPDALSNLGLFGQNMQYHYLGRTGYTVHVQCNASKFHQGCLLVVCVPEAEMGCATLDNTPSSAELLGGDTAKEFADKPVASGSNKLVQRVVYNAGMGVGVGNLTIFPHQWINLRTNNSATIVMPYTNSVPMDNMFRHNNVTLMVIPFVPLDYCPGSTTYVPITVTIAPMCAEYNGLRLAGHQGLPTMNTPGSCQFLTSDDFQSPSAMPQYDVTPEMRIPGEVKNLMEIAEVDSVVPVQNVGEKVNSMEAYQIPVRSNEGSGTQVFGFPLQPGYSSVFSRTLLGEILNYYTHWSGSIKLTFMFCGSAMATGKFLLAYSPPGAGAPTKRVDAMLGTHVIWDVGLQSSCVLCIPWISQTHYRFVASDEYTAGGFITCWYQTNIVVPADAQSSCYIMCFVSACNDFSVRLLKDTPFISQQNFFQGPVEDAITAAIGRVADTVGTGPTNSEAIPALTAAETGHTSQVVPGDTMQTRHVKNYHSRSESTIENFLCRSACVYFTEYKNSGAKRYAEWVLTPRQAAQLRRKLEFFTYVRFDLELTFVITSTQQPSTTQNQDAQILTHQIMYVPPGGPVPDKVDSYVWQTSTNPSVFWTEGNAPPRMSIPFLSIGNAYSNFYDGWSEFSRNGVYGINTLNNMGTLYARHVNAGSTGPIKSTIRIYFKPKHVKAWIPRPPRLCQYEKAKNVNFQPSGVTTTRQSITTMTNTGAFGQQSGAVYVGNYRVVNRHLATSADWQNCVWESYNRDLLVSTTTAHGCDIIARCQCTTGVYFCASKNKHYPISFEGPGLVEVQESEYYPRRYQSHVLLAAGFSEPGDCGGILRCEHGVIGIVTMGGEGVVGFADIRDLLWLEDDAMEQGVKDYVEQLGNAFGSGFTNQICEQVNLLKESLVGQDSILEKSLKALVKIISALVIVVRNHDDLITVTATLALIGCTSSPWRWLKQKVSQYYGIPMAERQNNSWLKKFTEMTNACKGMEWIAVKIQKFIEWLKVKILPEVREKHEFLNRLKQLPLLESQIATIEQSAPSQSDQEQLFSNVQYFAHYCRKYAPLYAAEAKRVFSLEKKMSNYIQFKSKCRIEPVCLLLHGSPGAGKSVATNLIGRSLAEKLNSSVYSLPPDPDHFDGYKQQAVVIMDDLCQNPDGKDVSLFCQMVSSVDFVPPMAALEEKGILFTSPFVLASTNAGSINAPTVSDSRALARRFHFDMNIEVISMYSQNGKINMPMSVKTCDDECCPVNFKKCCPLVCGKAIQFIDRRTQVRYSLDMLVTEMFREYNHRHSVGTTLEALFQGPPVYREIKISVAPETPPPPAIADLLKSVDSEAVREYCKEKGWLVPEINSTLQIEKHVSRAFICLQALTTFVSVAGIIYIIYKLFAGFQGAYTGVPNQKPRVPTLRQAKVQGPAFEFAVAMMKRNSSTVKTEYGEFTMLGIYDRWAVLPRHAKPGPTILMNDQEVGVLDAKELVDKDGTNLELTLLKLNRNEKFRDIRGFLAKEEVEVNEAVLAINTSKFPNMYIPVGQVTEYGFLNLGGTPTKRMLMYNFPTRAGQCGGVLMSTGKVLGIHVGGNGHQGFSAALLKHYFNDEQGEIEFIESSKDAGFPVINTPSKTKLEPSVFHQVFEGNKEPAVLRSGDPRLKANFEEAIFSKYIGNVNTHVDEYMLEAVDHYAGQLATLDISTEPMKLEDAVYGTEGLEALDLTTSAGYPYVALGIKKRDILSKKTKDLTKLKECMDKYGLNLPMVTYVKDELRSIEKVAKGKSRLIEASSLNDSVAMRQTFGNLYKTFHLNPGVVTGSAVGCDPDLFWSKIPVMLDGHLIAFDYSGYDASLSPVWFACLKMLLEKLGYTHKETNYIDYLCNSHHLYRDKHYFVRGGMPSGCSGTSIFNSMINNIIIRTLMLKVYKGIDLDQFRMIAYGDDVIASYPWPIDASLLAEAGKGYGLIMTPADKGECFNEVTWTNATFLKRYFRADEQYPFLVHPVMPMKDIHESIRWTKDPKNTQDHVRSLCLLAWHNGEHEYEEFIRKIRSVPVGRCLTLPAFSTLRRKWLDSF

| Compound | inhibition [1] | inhibition [2] | Activity (HEK293) | IC50 [3] [µM] | IC50 (Genome polyprotein) [µM] |
| --- | --- | --- | --- | --- | --- |
| O=C1/C(=C\c2ccccc2)C(c2ccccc2)=NN1c1ccc(Cl)cc1 | inactive | inactive | Non-toxic |  |  |
| CC(C)c1ccc(N2N=C(c3ccccc3)/C(=C/c3ccc(C(=O)O)cc3)C2=O)cc1 | inactive | inactive | Non-toxic |  |  |
| CN(C)c1ccc(/C=C2\C(=O)N(c3ccccc3)N=C2c2ccccc2)cc1 | inactive | inactive | Non-toxic |  |  |
| O=C1/C(=C\c2ccccc2)C(c2ccccc2)=NN1c1ccccc1 | inactive | inactive | Non-toxic |  |  |
| COc1ccc(N2N=C(c3ccccc3)/C(=C/c3ccc(C(=O)O)cc3)C2=O)cc1 |  |  | Non-toxic | 12 | 16.6 |
| COc1cccc(/C=C2\C(=O)N(c3ccccc3)N=C2c2ccccc2)c1 | inactive | inactive | Non-toxic |  |  |
| COc1ccc(/C=C2\C(=O)N(c3ccc(Cl)cc3)N=C2c2ccccc2)cc1 | inactive | inactive | Non-toxic |  |  |
| O=C1/C(=C\c2ccc(Cl)cc2)C(c2ccccc2)=NN1c1ccc(Cl)cc1 | inactive | inactive | Non-toxic |  |  |
| O=C(O)c1ccc(/C=C2\C(=O)N(c3ccccc3)N=C2c2ccccc2)cc1 |  |  | Non-toxic | 18 | 51.1 |
| CC(=O)Nc1ccc(/C=C2\C(=O)N(c3ccc(Cl)cc3)N=C2c2ccccc2)cc1 | inactive | inactive | Non-toxic |  |  |
| O=C(O)c1ccc(/C=C2\C(=O)N(c3ccc(Cl)c(Cl)c3)N=C2c2ccccc2)cc1 |  |  | Non-toxic | 24.3 | 126 |
| O=C1/C(=C\c2ccc(O)cc2)C(c2ccccc2)=NN1c1ccc(Cl)cc1 | inactive | inactive | Non-toxic |  |  |
| N#Cc1ccc(N2N=C(c3ccccc3)/C(=C/c3ccc(C(=O)O)cc3)C2=O)cc1 |  |  | Non-toxic | 5.5 | 20.8 |
| O=C(O)c1ccc(/C=C2\C(=O)N(c3ccc(Cl)cc3)N=C2c2ccccc2)cc1 |  |  | Non-toxic | 13.9 | 25 |
| O=C(O)c1ccc(/C=C2\C(=O)N(c3cccc(Cl)c3)N=C2c2ccccc2)cc1 |  |  | Non-toxic | 10.8 | 17.3 |
| O=C(O)c1ccc(/C=C2\C(=O)N(c3ccc(F)cc3)N=C2c2ccccc2)cc1 |  |  | Non-toxic | 6.8 | 22.4 |
| CC(=O)Nc1ccc(/C=C2\C(=O)N(c3ccccc3)N=C2c2ccccc2)cc1 | inactive | inactive | Non-toxic |  |  |
| O=C(O)c1ccc(/C=C2\C(=O)N(c3ccc(OC(F)(F)F)cc3)N=C2c2ccccc2)cc1 |  |  | Non-toxic | 42 | 98.8 |
| CC(C)(C)c1ccc(N2N=C(c3ccccc3)/C(=C/c3ccc(C(=O)O)cc3)C2=O)cc1 | inactive | inactive | Non-toxic |  |  |
| O=C1/C(=C\c2cccc([N+](=O)[O-])c2)C(c2ccccc2)=NN1c1ccccc1 | inactive | inactive | Non-toxic |  |  |
| O=C(O)c1ccc(/C=C2\C(=O)N(c3cccc([N+](=O)[O-])c3)N=C2c2ccccc2)cc1 |  |  | Non-toxic | 8.4 | 9.6 |
